Laboratory results published in ChEMBL document CHEMBL5108057, “Development of MAO-A and 5-HT2AR Dual Inhibitors with Improved Antidepressant Activity” (J Med Chem, 2022).
The source made the active and inactive calls. The calls are words filed in the database; no cut-off is given here.

Columns and labels:
[1] = Cytotoxicity against human L02 cells assessed as reduction in cell growth measured after 48 hrs by MTT assay; assay type: toxicity, cell-based
Procedure, shortened: (§1)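 MTT assay: PC12, SH-SY5Y or L02 cells at 5.0 × 10^3 per well were grown for 24 h, treated with compound dilutions from 10 mM DMSO stocks, and cultured 48 h. MTT was then added for 4 h at 37 °C, formazan dissolved in DMSO, and absorbance read at 570 nm. Viability is relative to blank control; IC50 from three repeats. Media contained 10% FBS.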

[2] = molecular target: T1, Amine oxidase [flavin-containing] A (Homo sapiens, UniProt P21397); assay: Inhibition of MAO-A (unknown origin) using p-tyramine as substrate preincubated for 15 mins followed by substrate addition and measured after 15 mins by Amplex red fluorescence based microplate reader assay
T1 sequence (P21397 whole entry): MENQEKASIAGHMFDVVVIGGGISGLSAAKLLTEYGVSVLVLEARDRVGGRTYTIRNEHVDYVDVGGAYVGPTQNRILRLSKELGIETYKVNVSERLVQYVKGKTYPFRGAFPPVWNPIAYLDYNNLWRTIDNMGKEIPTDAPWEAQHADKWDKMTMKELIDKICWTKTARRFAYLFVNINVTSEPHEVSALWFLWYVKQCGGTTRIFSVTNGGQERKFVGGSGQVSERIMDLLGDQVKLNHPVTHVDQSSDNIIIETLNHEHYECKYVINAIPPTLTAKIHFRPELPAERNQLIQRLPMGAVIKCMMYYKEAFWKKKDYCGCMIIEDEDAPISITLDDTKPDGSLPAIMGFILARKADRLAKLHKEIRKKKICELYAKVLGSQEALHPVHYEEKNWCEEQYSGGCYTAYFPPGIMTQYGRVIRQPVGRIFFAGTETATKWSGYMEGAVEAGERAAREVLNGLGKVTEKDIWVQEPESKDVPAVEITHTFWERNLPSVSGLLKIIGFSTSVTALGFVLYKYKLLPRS

[3] = Inhibition of 5-HT2AR mRNA expression in zebra fish AB assessed as fold decrease in 2 delta delta CT level at 1 uM by RT-qPCR method relative to control; assay type: functional, Danio rerio
Procedure, shortened: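 Total RNA from zebrafish was extracted with Trizol and reverse-transcribed with MMLV. SYBR Green qPCR: 95 °C 2 min; 40 cycles of 95, 60 and 72 °C, 30 s each; then 72 °C for 5 min. 5-HT2AR was normalized to GAPDH by the 2^−ΔΔCT method; mean ± SD, n = 3.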

Homo sapiens = organism: Homo sapiens; assay: Selectivity index, ratio of IC50 for inhibition of MAO-B (unknown origin) to IC50 for inhibition of MAO-A (unknown origin)
Procedure, shortened: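 Amplex Red coupled assay. Test sample was preincubated with MAO-A or MAO-B at 37 °C for 15 min. p-Tyramine substrate working solution was added, with HRP converting the H2O2 formed to resorufin, for a further 15 min at 37 °C. Fluorescence read at Ex 545/Em 590 nm. […] SI = MAO-B IC50 / MAO-A IC50.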

[4] = Cytotoxicity against rat PC-12 cells assessed as reduction in cell growth measured after 48 hrs by MTT assay; assay type: toxicity, cell-based; procedure, shortened: as §1
[5] = molecular target: T2, Amine oxidase [flavin-containing] B (Homo sapiens, UniProt P27338); assay: Inhibition of MAO-B (unknown origin) using p-tyramine as substrate preincubated for 15 mins followed by substrate addition and measured after 15 mins by Amplex red fluorescence based microplate reader assay
T2 sequence (P27338 whole entry): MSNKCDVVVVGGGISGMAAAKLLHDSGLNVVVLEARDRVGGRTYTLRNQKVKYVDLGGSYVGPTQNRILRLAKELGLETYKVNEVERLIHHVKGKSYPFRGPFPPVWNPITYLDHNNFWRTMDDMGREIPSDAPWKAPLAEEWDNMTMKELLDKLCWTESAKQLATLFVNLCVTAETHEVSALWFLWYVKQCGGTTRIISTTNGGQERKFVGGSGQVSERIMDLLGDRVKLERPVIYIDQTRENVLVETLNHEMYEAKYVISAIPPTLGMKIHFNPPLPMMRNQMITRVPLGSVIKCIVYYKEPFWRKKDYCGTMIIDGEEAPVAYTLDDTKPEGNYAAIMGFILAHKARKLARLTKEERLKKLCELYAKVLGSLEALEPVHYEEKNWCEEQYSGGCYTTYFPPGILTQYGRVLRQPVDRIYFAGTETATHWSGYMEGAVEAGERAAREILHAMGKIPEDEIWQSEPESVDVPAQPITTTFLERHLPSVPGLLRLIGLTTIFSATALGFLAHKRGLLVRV

[6] = Cytotoxicity against human SH-SY5Y cells assessed as reduction in cell growth measured after 48 hrs by MTT assay; assay type: toxicity, cell-based; procedure, shortened: as §1
Mus musculus [7] = assay: Antidepressant activity in reserpine-induced mouse assessed as increase in 5-HT1AR expression at 20 mg/kg pretreated with reserpine for 3 days followed by compound addition on day 4 to 10 by Western blot analysis; assay type: functional, organism-based; details: time 6.0 day
Procedure, shortened: (§2)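 ICR mice given reserpine 1 mg/kg i.p. for 3 consecutive days, then treated daily on days 4–10 (saline 10 mL/kg as vehicle control). Whole-brain protein quantified by BCA, diluted to 3 mg/mL, 10 μL run on 4–20% SDS-PAGE, transferred, blocked, primary antibody 4 °C overnight, secondary 1 h room temperature. Relative 5-HT1AR and 5-HT2AR levels, mean ± SD, n = 3.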

Mus musculus [8] = assay: Antidepressant activity in reserpine-induced mouse assessed as downregulation of 5-HT2AR expression at 20 mg/kg pretreated with reserpine for 3 days followed by compound addition on day 4 to 10 by Western blot analysis; assay type: functional, organism-based; details: time 6.0 day; procedure, shortened: as §2

Structure (SMILES)	IC50 at 48 h [1] [µM]	IC50 [2] [µM]	fold change (FC) [3]	Ratio IC50 (Homo sapiens)	IC50 at 48 h [4] [µM]	IC50 [5] [µM]	IC50 at 48 h [6] [µM]	Activity (Mus musculus [7])	Activity (Mus musculus [8])
COc1ccccc1N1CCN(CCCCOc2cc3c4c(nccc4c2)-c2ccccc2C3=O)CC1	> 100	0.091	0.685	47	> 10	4.28	> 10		
O=C1c2ccccc2-c2nccc3cc(OCCCCCN4CCN(c5ccccc5Cl)CC4)cc1c23	> 100	0.086	1.804	48.7	> 10	4.19	> 10		
O=C1c2ccccc2-c2nccc3cc(OCCCN4CCN(c5cccc(Cl)c5Cl)CC4)cc1c23	> 100	0.011	0.055	139	> 10	1.53	> 10		
O=C1c2ccccc2-c2nccc3cc(OCCCCCN4CCN(c5cccc(Cl)c5Cl)CC4)cc1c23	> 100	0.006	0.049	148	> 10	0.89	> 10		
O=C1c2ccccc2-c2nccc3cc(OCCCCCN4CCN(c5ccccc5)CC4)cc1c23	> 100	0.009	0.06	162	> 10	1.46	> 10		
O=C1c2ccccc2-c2nccc3cc(O)cc1c23		1.26	2.675	18.6		23.5			
O=C1c2ccccc2-c2nccc3cc(OCCCN4CCN(c5ccccc5Cl)CC4)cc1c23	> 100	0.361	1.886	41.9	> 10	15.1	> 10		
CNCCC(Oc1ccc(C(F)(F)F)cc1)c1ccccc1 (centres undefined)								Active	Active
COc1ccccc1N1CCN(CCCCCOc2cc3c4c(nccc4c2)-c2ccccc2C3=O)CC1	> 100	0.014	0.142	98.6	> 10	1.38	> 10		
COc1ccccc1N1CCN(CCCOc2cc3c4c(nccc4c2)-c2ccccc2C3=O)CC1	> 100	0.054	0.2	60.4	> 10	3.26	> 10		
O=C1c2ccccc2-c2nccc3cc(OCCCCN4CCN(c5ccccc5Cl)CC4)cc1c23	> 100	0.503	2.575	25.3	> 10	12.7	> 10		
O=C1c2ccccc2-c2nccc3cc(OCCCCN4CCN(c5ccccc5)CC4)cc1c23	> 100	0.049	1.341	69.8	> 10	3.42	> 10		
O=C1c2ccccc2-c2nccc3cc(OCCCCN4CCN(c5cccc(Cl)c5Cl)CC4)cc1c23	> 100	0.072	0.578	30	> 10	2.16	> 10		
O=C1c2ccccc2-c2nccc3cc(OCCCCN4CCN(c5ccccc5F)CC4)cc1c23	> 100	0.008	0.048	186	> 10	1.49	> 10		
O=C1c2ccccc2-c2nccc3cc(OCCCN4CCN(c5ccccc5F)CC4)cc1c23	> 100	0.005	0.038	202	> 10	1.01	> 10		
O=C1c2ccccc2-c2nccc3cc(OCCCN4CCN(c5ccccc5)CC4)cc1c23	> 100	0.009	0.069	94.4	> 10	0.85	> 10		
